CTSL1 counter = cathepsin L1 inhibition, PFM18AAP counter-screen | recombinant F. hepatica cathepsin L1, Z-Leu-Arg-MCA fluorescence | inhibition, % at 5.96 µM | hit rate 0.49% among 300,000 | AID 1906;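 active = inhibition above the mean of all tested compounds plus 3 SD, set per screening campaign, cut at about 17% in these data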;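 also: 0% = plate median of test compound wells and 100% = 1 µM Z-Phe-Ala-diazomethylketone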
PAD4 FP inh = inhibitors of human PAD4; recombinant PAD4, RCA probe fluorescence polarization; inhibition, % at 6.36 µM; hit rate 0.41% among 330,000;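 active = percent inhibition above a cutoff equal to the mean of all tested compounds plus 3 SD, cut at about 15% in these data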;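 also: 0% = PAD4 with RCA probe and DMSO and 100% = probe without PAD4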
TDP2 absorb = TDP2 (human) inhibition, absorbance primary screen; recombinant TDP2, T5PNP hydrolysis, p-nitrophenol absorbance 415 nm; inhibition, % at 12.8 µM; hit rate 0.34% among 370,000; AID 720702;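 active = inhibition above the mean of all tested compounds plus 3 SD, set per campaign, cut at about 25% in these data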;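 also: 0% = DMSO with enzyme and 100% = buffer with substrate but no TDP2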
Target sequence (O95551 whole entry, looked up): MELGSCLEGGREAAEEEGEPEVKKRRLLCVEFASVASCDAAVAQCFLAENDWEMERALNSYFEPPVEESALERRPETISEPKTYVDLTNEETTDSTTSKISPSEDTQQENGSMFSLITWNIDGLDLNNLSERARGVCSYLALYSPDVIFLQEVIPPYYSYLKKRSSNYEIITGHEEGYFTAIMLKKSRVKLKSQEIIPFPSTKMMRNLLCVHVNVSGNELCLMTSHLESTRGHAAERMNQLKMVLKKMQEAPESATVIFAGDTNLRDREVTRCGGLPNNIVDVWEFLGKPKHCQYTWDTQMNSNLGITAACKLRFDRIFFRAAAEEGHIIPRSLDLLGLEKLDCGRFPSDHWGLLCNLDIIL
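test system = human TDP2 enzyme | input = TDP2 enzyme at 120 nM final | medium = 50 mM Tris-HCl pH 7.5 with Mg2+, KCl, DTT, BSA | also added = T5PNP substrate, 5 mM | times = 2 h at 37 °C | technique = epi absorbance | benchmarks = high control without enzyme, low control DMSO plus TDP2 | replication = each compound tested once, singlicate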
GSTO1 inh = GSTO1 inhibition, counter-screen for RBBP9 inhibitors; P78417; recombinant GSTO1, activity-based probe fluorescence polarization; inhibition, % at 5.96 µM; hit rate 1.1% among 300,000; AID 1974;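 active = inhibition above the campaign mean inhibition plus 3 SD, cut at about 35% in these data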;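 also: 0% = GSTO1-1 with DMSO and 100% = wells lacking GSTO1-1 enzyme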
Target sequence (P78417 whole entry, looked up): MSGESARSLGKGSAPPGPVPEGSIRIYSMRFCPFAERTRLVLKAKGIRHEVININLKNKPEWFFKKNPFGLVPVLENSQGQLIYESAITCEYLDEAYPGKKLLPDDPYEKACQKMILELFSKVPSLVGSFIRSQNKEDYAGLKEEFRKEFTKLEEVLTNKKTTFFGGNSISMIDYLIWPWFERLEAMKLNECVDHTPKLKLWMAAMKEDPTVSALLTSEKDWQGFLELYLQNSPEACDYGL
GSTO1 confirm = confirmation of human GSTO1 inhibitors. recombinant GSTO1, probe fluorescence polarization. hit rate 54% among 2,400. inhibition, % at 5.96 µM. shares compounds with GSTO1 inh;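 active = inhibition above the primary screen's cutoff, its mean inhibition plus 3 SD, cut at about 35% in these data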;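 also: loss of polarization as inhibitors block binding of rhodamine sulfonate ester activity probe; 0% = GSTO1 with DMSO and 100% = wells lacking GSTO1 enzyme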
GSTO1 recomb ABPP = GSTO1 (human) inhibition by gel ABPP | AID 463110 | hit rate 30% among 130 | inhibition, % at 1 µM | shares compounds with GSTO1 inh | recombinant GSTO1, gel ABPP SE-Rh probe fluorescence;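 active = inhibition of the enzyme GSTO1 above about 75%, limit read from the data; inactive = inhibition below that limit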
Active calls of the source: *; . = not tested or not shown. Hits are enriched below; roughly 1.4% of the tested compounds scored in any of these assays.

SMILES	CTSL1 counter	PAD4 FP inh	TDP2 absorb	GSTO1 inh	GSTO1 confirm	others
CC(C)c1ccccc1NC(=O)[C@@H]1CCCN1S(=O)(=O)c1cccc2cccnc12	.	.	-2	.	.
C#CCN(C[C@@H]1[C@@H](OC(=O)NCc2ccc(OC)c(OC)c2)[C@@H](OC(=O)NCc2ccc(OC)c(OC)c2)CN(C(=O)OC(C)C)N1C(=O)OC(C)C)S(=O)(=O)c1ccc(C)cc1	.	.	-1	.	.
COCCCNC(=O)c1ccccc1Oc1ccccc1	0	1	-14	6	.
CC(C)(C)c1nnc2sc(SCC(=O)N3CCCc4ccccc43)nn2c1=O	2	8	4	1	.
CCOC(=O)Cc1c(C)c2c(O)cc(O)cc2oc1=O	-1	-3	5	59*	0
COc1ccc(CNC(=O)c2c(C)oc3c2C(=O)c2ccccc2C3=O)cc1	16	-7	16	53*	35*
O=C(CCl)N1CCN(CC(=O)N2CCCC2)CC1	5	2	-13	82*	81*	GSTO1 recomb ABPP=40
C/C(=N\O)c1ccc2c3ccccc3n(C)c2c1	-2	-1	2	8	.
COc1ccc(CCNC(=O)CCNC(=O)c2ccc(Cl)cc2)cc1OC	-2	-5	4	1	.
O=C1N=C(N2CCOCC2)S/C1=C/c1cccs1	8	-5	-15	4	.
O=C1NC(=O)C(c2ccccc2[N+](=O)[O-])=C1Nc1ccc(O)c(Cl)c1	1	46*	18	64*	49*
Oc1ccccc1NCC(O)Cn1ccc2ccccc21 (stereo unspecified)	-1	-6	17	66*	7
C/C(=N/NC(=O)CSc1nc2ccccc2s1)c1ccncc1	-3	4	1	7	.
O=C(O)CC(CCc1ccccc1)OC1OC(CO)C(O)C(O)C1O (stereo unspecified)	-4	3	5	53*	13
Cc1noc(NS(=O)(=O)c2ccc(NC(=O)C34CC5CC(C3)CC(n3cnc(Cl)n3)(C5)C4)cc2)c1C	-3	-2	-8	6	.
COc1nc(Nc2cccc(C(F)(F)F)c2)nc(OC)n1	-1	-4	-15	0	.
Cc1cc(=O)[nH]c(N=N/C(=N/Nc2ccc(O)cc2)c2ccccc2)n1	3	-7	1	52*	8
Cc1cc(C(=O)O)ccc1-n1c(C)ccc1C	1	9	.	46*	20
COC(=O)CCC(=O)OC1(C)C(=O)C2=CN(CC3CC3)C(c3ccc(OC)cc3)=CC2=C(Br)C1=O (stereo unspecified)	0	-3	.	51*	36*
COc1ccccc1NC(=O)Cn1c(=O)sc2ccccc21	1	-3	6	-5	.
O=C(CCl)Nc1ccccc1C(=O)c1ccccc1	11	2	-2	82*	98*
c1coc(-c2nc3ccccc3nc2-c2ccco2)c1	11	7	28*	62*	61*
O=C(c1ccccc1)c1nn(-c2ccc(Cl)cc2)c(=O)cc1C(F)(F)F	2	2	3	76*	78*
COC(=O)[C@]12C[C@H](CC(=O)NCCC(C)C)C(=O)N(Cc3ccc(Cl)cc3Cl)C1=C[C@H](C(C)C)O[C@@H]2C1CC1	.	.	3	.	.
CCN1CCN(C(=O)Cn2ncc3c2-c2ccccc2OC3)CC1	3	5	-4	-6	.
SMILES	CTSL1 counter	PAD4 FP inh	TDP2 absorb	GSTO1 inh	GSTO1 confirm	others
Cc1ccc2[nH]c3c(c2c1)CCCC3NC(=O)CCl (stereo unspecified)	11	-5	.	93*	99*
Nc1ccc(N2CCCCC2)cc1N1CCCCC1	-3	-25	3	57*	7
CC(C)CNc1cccc2c1S(=O)(=O)N(Cc1cn(Cc3cccc(C(F)(F)F)c3)nn1)Cc1ccccc1O2	.	.	-8	.	.
COC(=O)C1CN(Cc2ccccc2)CCS(=O)(=O)N1Cc1ccc(C)cc1 (stereo unspecified)	.	.	0	.	.
CN1C(=O)CC(c2ccco2)Sc2ccccc21 (stereo unspecified)	1	-1	13	-5	.
O=S1(=O)c2ccc(Br)cc2OC[C@@H](Cc2ccccc2)N1Cc1cn(CC2CCCCC2)nn1	.	.	-15	.	.
CCCCCCN(C(=O)CCl)c1ccccc1	-2	6	0	83*	97*	GSTO1 recomb ABPP=83*
CCN(CC)CCN(C(=O)c1ccc(C(=O)c2ccccc2)cc1)c1nc2cc3c(cc2s1)OCO3	1	2	3	5	.
CC(C)(C)N(Cc1ccccc1)C(=O)c1cccs1	2	2	-5	0	.
CCNc1nc(NCC)nc(N/N=C/c2ccc(O)c(O)c2)n1	1	-1	-3	38*	1
Cc1cc(C(=O)N/N=C/c2ccc([N+](=O)[O-])o2)c(C)o1	3	-6	7	38*	7
Cc1ccc(C(=O)NN2C(=O)/C(=C/c3cccn3C)SC2=S)cc1	4	9	1	-2	.
CC(C)CN1C(=O)[C@@]2(CC(=O)N(C)C2c2ccccc2)c2cc(-n3cc(-c4ccccc4)nn3)ccc21 (stereo partly specified)	.	.	-4	.	.
O=C(c1cc(Cl)cc(Cl)c1)N1CC[C@H]2[C@H](CCCN2Cc2cc(F)cc(F)c2)C1	.	.	1	.	.
CCOc1ccc(Cl)cc1-c1cc(C(=O)Nc2cc(OC)c(OC)c(OC)c2)[nH]n1	.	.	-1	.	.
O=C(CSc1nnc(-c2cnccn2)n1-c1ccccc1)c1ccccc1Br	.	.	-8	.	.
COc1ccc2ccccc2c1C=Nn1c(-c2cc(-c3ccccc3)n[nH]2)n[nH]c1=S	.	.	8	.	.
COC(=O)C[C@H]1CC[C@H]2[C@H](COc3ccc(NC(=O)Nc4ccccc4F)cc3C(=O)N2C)O1	.	.	-7	.	.
N#CCC[C@H]1CC[C@]2(CCCN(C(=O)C3CCCCC3)C2)O1	.	.	-4	.	.
C1CCN(c2nc3nonc3nc2N2CCCCC2)CC1	-1	-1	.	11	.
Cc1nc2ccccc2c(=O)n1/N=C/c1cc(Br)ccc1O	1	2	3	7	.
CC(=O)c1c(C)oc2c1C(=O)c1ccccc1C2=O	7	-19	5	46*	56*
O=C(CCl)N1CCCC1c1ccc2c(c1)OCCO2 (stereo unspecified)	75*	1	0	55*	70*	GSTO1 recomb ABPP=7
Cc1oc2c(O)c(O)ccc2c(=O)c1-c1cnn(-c2ccccc2)c1	13	7	-12	59*	23
O=C(Oc1ccc(OC(=O)c2ccco2)c(S(=O)(=O)c2ccc(Br)cc2)c1)c1ccco1	-4	3	.	49*	4
SMILES	CTSL1 counter	PAD4 FP inh	TDP2 absorb	GSTO1 inh	GSTO1 confirm	others
CC(=O)Oc1cc(OC(C)=O)c2c(C)cc(=O)oc2c1	-20	2	-4	53*	6
Cc1nn(-c2ccccc2)c(N2CCCC2)c1/C=N/NC(=S)Nc1ccc(F)cc1	2	-2	-8	5	.
COc1ccc(-c2csc3ncnc(N4CCN(S(=O)(=O)c5cccc(Br)c5)CC4)c23)cc1	1	-2	5	-8	.
C[C@H]1COc2cc(N3CCSCC3)ccc2S(=O)(=O)N1C	.	.	-8	.	.
Nc1c(N2CCCC2)cc(Cl)c2nonc12	95*	7	.	95*	49*
CC(C)N1CC=C2C(C#N)=C(N)C(C#N)(C#N)C(c3ccccc3)C2C1 (stereo unspecified)	8	6	-3	9	.

From PubChem
